Reference: publication PMC7490525 (Biochemistry and Biophysics Reports, 2020)
Read-outs that look alike come from different tables or passages of the source. Marks after values point to notes of the source that are not given here.

Experiments:
Caco-2 cells [1] = assay: Uptake of BSP from the apical membrane of Caco-2 cells; type: in vitro ADME, human
Method in brief: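 Confluent Caco-2 cells (passage 54–70, 2 weeks on collagen) preincubated 20 min, then exposed to BSP in Hanks' buffer with glucose plus MES or HEPES. Conditions: 5 μM for 5 min at 37 °C pH 6.0 (control); pH 5.0/7.4/8.5; 4 °C; or Na+-free (KCl or choline chloride). Time course ran to 60 min; varied concentrations were fitted to carrier-mediated plus diffusion terms. Cell extracts normalised to protein; n=3–8.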

[2] = tested on: organic anion transporting polypeptides (OATPs); assay: Effect of coincubated or pretreated compounds on BSP uptake by Caco-2 cells; type: cell-based, human; details: 37 °C, 5 min; for Decrease of BSP uptake on coincubation: 5 μM BSP with 100 μM compound, Caco-2 cells; for Ki: read-out: Inhibition constant (Ki) for BSP uptake, Dixon plot, competitive, 2, 5 or 10 μM BSP, PFCA 25, 50 or 100 μM, pH 6.0
Caco-2 cells [3] = type: in vitro ADME, human; details: 1 μM PFCA, pH 6.0, 37 °C, 5 min
Caco-2 cells [4] = details: cited from earlier work
[5] = tested on: organic anion transporting polypeptides (OATPs); details: Caco-2 cells; cited from earlier work
Caco-2 cells [6] = details: cited from earlier work; remark: listed apart in the source
[7] = 5 μM BSP, 37 °C, pH 6.0, up to 60 min
[8] = Caco-2 cells, 37 °C, pH 6.0, 5 min, BSP 0.5–100 μM
[9] = coincubation of 5 μM BSP with 100 μM compound

Compound: O=C1OC(c2ccc(O)c(S(=O)(=O)O)c2)(c2ccc(O)c(S(=O)(=O)O)c2)c2c(Br)c(Br)c(Br)c(Br)c21 [BSP, sulfobromophthalein]
- Relative uptake rate (% of control) (Caco-2 cells [1]; 5 μM BSP, 4 °C and pH 6.0, 5 min, control 37 °C and pH 6.0): 49.9 ± 3.1 ^d % of control
- Relative uptake rate (% of control) (Caco-2 cells [1]; 5 μM BSP, 37 °C and pH 5.0, 5 min, control 37 °C and pH 6.0): 101.7 ± 5.1 % of control
- Relative uptake rate (% of control) (Caco-2 cells [1]; 5 μM BSP, 37 °C and pH 7.4, 5 min, control 37 °C and pH 6.0): 105.2 ± 5.3 % of control
- Relative uptake rate (% of control) (Caco-2 cells [1]; 5 μM BSP, 37 °C and pH 8.5, 5 min, control 37 °C and pH 6.0): 101.6 ± 1.3 % of control
- Relative uptake rate (% of control) (Caco-2 cells [1]; 5 μM BSP, 37 °C, 5 min, Na+-free medium (NaCl replaced with KCl)): 95.0 ± 7.4 % of control
- Relative uptake rate (% of control) (Caco-2 cells [1]; 5 μM BSP, 37 °C, 5 min, Na+-free medium (NaCl replaced with choline chloride)): 81.0 ± 4.0 % of control
- Time at which BSP uptake plateaued (Caco-2 cells [1]; [7]): about 15 min
- Time until which BSP uptake increased linearly (Caco-2 cells [1]; [7]): 10 min
- Reduction of BSP uptake at low temperature (Caco-2 cells [1]; 4 °C, pH 6.0, versus 37 °C): 50%
- Contribution of carrier-mediated uptake to BSP uptake (Caco-2 cells [1]; Caco-2 cells): approximately 70%
- Contribution of uptake via simple diffusion to BSP uptake (Caco-2 cells [1]; Caco-2 cells): ~30%
- Vmax of BSP uptake (Caco-2 cells [1]; [8]): 1.15 ± 0.07 nmol (mg protein)^−1 (5 min)^−1
- kd (coefficient of passive diffusion) of BSP uptake (Caco-2 cells [1]; [8]): 38.2 ± 0.53 μL (mg protein)^−1 (5 min)^−1
- Km (Caco-2 cells [1]; read-out: Km of BSP uptake, Caco-2 cells, 37 °C, pH 6.0, 5 min, BSP 0.5–100 μM): 13.9 ± 1.3 µM

Compound: O=[N+]([O-])c1ccc(O)c([N+](=O)[O-])c1 [DNP, 2,4-dinitrophenol]
- Relative uptake rate of BSP (% of control) ([2]; cells treated with 1 mM DNP for 20 min, then 5 μM BSP): 105.9 ± 10.0 % of control

Compound: COc1ccc(Cl)cc1C(=O)NCCc1ccc(S(=O)(=O)NC(=O)NC2CCCCC2)cc1 [Glibenclamide, glibenclamide]
- Decrease of BSP uptake on coincubation [2]: 48%
- Relative uptake rate of BSP (% of control) [2, 9]: 52.2 ± 3.5 ^d % of control

Compound: [N-]=[N+]=[N-].[Na+] [NaN3, sodium azide]
- Relative uptake rate of BSP (% of control) ([2]; cells treated with 10 mM NaN3 for 20 min, then 5 μM BSP): 106.4 ± 6.8 % of control

Compound: O=C(O)C(F)(F)C(F)(F)C(F)(F)C(F)(F)C(F)(F)C(F)(F)C(F)(F)C(F)(F)C(F)(F)F [PFDA, perfluorodecanoic acid]
- Decrease of BSP uptake on coincubation [2]: 27–55%
- Ki [2]: 43.2 ± 0.3 µM

Compound: O=C(O)C(F)(F)C(F)(F)C(F)(F)C(F)(F)C(F)(F)C(F)(F)F [PFHpA, perfluoroheptanoic acid]
- Decrease of BSP uptake on coincubation [2]: 27–55%

Compound: O=C(O)C(F)(F)C(F)(F)C(F)(F)C(F)(F)C(F)(F)F [PFHxA, Perfluorohexanoic acid]
- Uptake of PFCA by Caco-2 cells (rank among C6–C12) (Caco-2 cells [3]): the lowest

Compound: O=C(O)C(F)(F)C(F)(F)C(F)(F)C(F)(F)C(F)(F)C(F)(F)C(F)(F)C(F)(F)F [PFNA, perfluorononanoic acid]
- Uptake of PFCA by Caco-2 cells (rank among C6–C12) (Caco-2 cells [3]): the highest
- Decrease of BSP uptake on coincubation [2]: 27–55%
- Ki [2]: 35.3 ± 0.1 µM

Compound: O=C(O)C(F)(F)C(F)(F)C(F)(F)C(F)(F)C(F)(F)C(F)(F)C(F)(F)F [PFOA, Perfluorooctanoic acid]
- Uptake of PFCA by Caco-2 cells (rank among C6–C12) (Caco-2 cells [3]): third highest
- Decrease of BSP uptake on coincubation [2]: 27–55%
- Ki [2]: 62.2 ± 1.3 µM
- Vmax of PFOA uptake (Caco-2 cells [4]; PFOA 1–500 μM): 457 pmol/mg protein/min
- Km (Caco-2 cells [4]; read-out: Km of PFOA uptake, PFOA 1–500 μM): 8.3 µM

Compound: O=S(=O)(O)C(F)(F)C(F)(F)C(F)(F)C(F)(F)C(F)(F)C(F)(F)C(F)(F)C(F)(F)F [PFOS, perfluorooctane sulfonate]
- Decrease of BSP uptake on coincubation [2]: 54%
- Relative uptake rate of BSP (% of control) [2, 9]: 46.1 ± 4.5 ^d % of control

Compound: O=C(O)C(F)(F)C(F)(F)C(F)(F)C(F)(F)C(F)(F)C(F)(F)C(F)(F)C(F)(F)C(F)(F)C(F)(F)F [PFUnDA, perfluoroundecanoic acid]
- Decrease of BSP uptake on coincubation [2]: 27–55%

Compound: C[C@]12CC[C@@H]3c4ccc(OS(=O)(=O)O)cc4CC[C@H]3[C@@H]1CCC2=O [estrone-3-sulfate]
- Decrease of BSP uptake on coincubation [5]: 39%
- Km (Caco-2 cells [6]; read-out: Km of estrone-3-sulfate, ref Gram et al. [27]): 23 µM
- Km (Caco-2 cells [6]; read-out: Km of estrone-3-sulfate, ref Kis et al. [26]): 6 µM
- Km (Caco-2 cells [6]; read-out: Km of estrone-3-sulfate, ref Sai et al. [4]): 1.8 µM

Compound: CO[C@H]1/C=C/O[C@@]2(C)Oc3c(C)c(O)c4c(O)c(cc(O)c4c3C2=O)NC(=O)/C(C)=C\C=C\[C@H](C)[C@H](O)[C@@H](C)[C@@H](O)[C@@H](C)[C@H](OC(C)=O)[C@@H]1C [rifamycin SV]
- Decrease of BSP uptake on coincubation [5]: 40%
